ChEMBL document CHEMBL1123648, “Synthesis, chemical reactivity, and antileukemic activity of 5-substituted 6,7-bis(hydroxymethyl)pyrrolo[1,2-c]thiazole biscarbamates and the corresponding sulfoxides and sulfones” (1987)

Tests used:
[1] = Log cell population relative to cell population at the beginning of treatment compared to control group A at a dose of 100 mg/kg; format: functional, Mus musculus
[2] = Antileukemic activity against Murine P388 lymphocytic leukemia, body weight difference of the test animals compared to control group B animals at a dose of 100 mg/kg; format: functional, Mus musculus; parameters: unit not given here
How it was run: (§1)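 CD2F1 mice implanted intraperitoneally with ascitic fluid carrying ca. 1×10^6 P388 cells, under the NCI protocol. Dosing was intraperitoneal, starting 24 h after inoculation, then every 24 h for five doses in total. The body weight difference of treated mice is taken against untreated controls. Toxicity day survivors are the mice alive at day five out of those tested.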

[3] = Antileukemic activity against Murine P388 lymphocytic leukemia, body weight difference of the test animals compared to control group C animals at a dose of 50 mg/kg; format: functional, Mus musculus; parameters: unit not given here; how it was run: as §1
[4] = Toxicity day survivors expressed as number of animals that survived to day five/ number of test animals under control group C at a dose of 6.25 mg/kg; 6 survived out of 6; format: functional, Mus musculus
[5] = Percent increase in life span of test animals compared to untreated tumor-bearing control group C animals at a dose of 50 mg/kg; format: functional; conditions: Mus musculus
[6] = Antileukemic activity against Murine P388 lymphocytic leukemia, body weight difference of the test animals compared to control group B animals at a dose of 12.5 mg/kg; format: functional, Mus musculus; parameters: unit not given here; how it was run: as §1
[7] = Log cell population relative to cell population at the beginning of treatment compared to control group C at a dose of 100 mg/kg; format: functional, Mus musculus
[8] = Antileukemic activity against Murine P388 lymphocytic leukemia and toxicity day survivors expressed as number of animals that survived to day five/ number of test animals under control group B at a dose of 25 mg/kg; 6 survived out of 6; format: functional, Mus musculus
[9] = Toxicity day survivors expressed as number of animals that survived to day five/ number of test animals under control group B at a dose of 100 mg/kg; 6 survived out of 6; format: functional, Mus musculus
[10] = test system: P388; assay: Log cell population relative to cell population at the beginning of treatment compared to control group C at a dose of 6.25 mg/kg; format: functional, Mus musculus
[11] = Antileukemic activity against Murine P388 lymphocytic leukemia and toxicity day survivors expressed as number of animals that survived to day five/ number of test animals under control group B at a dose of 6.25 mg/kg; 6 survived out of 6; format: functional, Mus musculus
[12] = Antileukemic activity against Murine P388 lymphocytic leukemia, body weight difference of the test animals compared to control group C animals at a dose of 25 mg/kg; format: functional, Mus musculus; how it was run: as §1
[13] = Antileukemic activity against Murine P388 lymphocytic leukemia, body weight difference of the test animals compared to control group A animals at a dose of 6.25 mg/kg; format: functional, Mus musculus; how it was run: as §1
[14] = Toxicity day survivors expressed as number of animals that survived to day five/ number of test animals under control group A at a dose of 6.25 mg/kg; 6 survived out of 6; format: functional, Mus musculus
[15] = Antileukemic activity against Murine P388 lymphocytic leukemia, body weight difference of the test animals compared to control group C animals at a dose of 100 mg/kg; format: functional, Mus musculus; parameters: unit not given here; how it was run: as §1
[16] = test system: P388; assay: Log cell population relative to cell population at the beginning of treatment compared to control group C at a dose of 50 mg/kg; format: functional, Mus musculus

CC(C)NC(=O)OCc1c(COC(=O)NC(C)C)c(-c2ccc(Cl)c(Cl)c2)n2c1CCC2
KE [1]: 0.8 | BWD [2]: -4.6 | BWD [3]: -1.8 | TDS [4]: 6 | ILS at 50 mg/kg [5]: 96% | BWD [6]: -1.9 | KE [7]: >6.68 | TDS [8]: 6 | TDS [9]: 6 | KE [10]: -0.55 | TDS [11]: 6 | BWD [12]: -1.4 | BWD [13]: 0 | TDS [14]: 6 | BWD [15]: -2.6 | KE [16]: 5.27
